# Screening data deposited in PubChem by Broad Institute.
# This is a sample that favours compounds with a hit; in the whole collection about 1.5% have one here.
# S100A4 MyoIIA: S100A4-myosin IIA interaction inhibition. P26447. S100A4/TAMRA-MyoIIA peptide fluorescence polarization. inhibition, % at 10.7 µM. 0.14% of 360,000 active;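 active = mean inhibition of at least 70% across replicates, with every replicate also reaching that level; inconclusive = mean inhibition reaches 70% but some replicates fall short; inactive = mean inhibition below 70%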
# Target sequence (P26447 whole entry, looked up): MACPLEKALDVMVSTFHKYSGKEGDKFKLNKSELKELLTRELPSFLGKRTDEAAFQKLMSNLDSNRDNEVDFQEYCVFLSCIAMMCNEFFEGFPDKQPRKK
#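 Test system – S100A4 monomer (human) · Compound – single-point compound testing · Schedule – 5 min incubation before reading · Probe or stimulus – TAMRA-labelled myosin IIA heavy-chain peptide probe, 5 nM · Benchmarks – neutral control DMSO, positive control TFP · Medium – Calcium-containing HEPES buffer, pH 7.2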
# SIRT5 block: blocks human SIRT5 desuccinylation of peptide. Purified SirT5, succinyl-peptide AMC, trypsin-coupled fluorescence. inhibition, % at 15 µM. AID 652115. 1.1% of 330,000 active. Q9NXA8; in the data active = inhibition above about 15%; inconclusive = no clear call, values can overlap the other calls
# PDI inh: PDI (human) enzyme inhibition. PDI insulin aggregation turbidity, A650, 90 min. 0.052% of 350,000 active. AID 588391. inhibition, % at 10 µM;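 active = mean inhibition across replicates of 30% or more, whatever share of single replicates reach that level; inconclusive = mean inhibition below 30% while every single replicate reaches 30%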
# Target sequence (P07237 whole entry, looked up): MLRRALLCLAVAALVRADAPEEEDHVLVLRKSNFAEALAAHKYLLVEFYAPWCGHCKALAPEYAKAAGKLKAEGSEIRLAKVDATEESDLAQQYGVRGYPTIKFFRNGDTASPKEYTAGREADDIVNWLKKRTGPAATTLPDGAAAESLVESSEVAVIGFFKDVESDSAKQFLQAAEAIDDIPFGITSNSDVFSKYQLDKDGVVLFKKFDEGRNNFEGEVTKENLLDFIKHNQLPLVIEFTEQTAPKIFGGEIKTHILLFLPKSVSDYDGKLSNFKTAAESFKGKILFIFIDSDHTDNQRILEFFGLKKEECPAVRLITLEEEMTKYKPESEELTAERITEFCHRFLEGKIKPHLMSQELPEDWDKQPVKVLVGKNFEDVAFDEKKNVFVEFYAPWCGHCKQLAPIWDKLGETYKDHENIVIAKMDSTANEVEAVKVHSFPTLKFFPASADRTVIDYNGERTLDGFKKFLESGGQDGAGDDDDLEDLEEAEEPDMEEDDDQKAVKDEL
# ERp5 block: inhibitors of human ERp5; inhibition, % at 9.99 µM; AID 651711; 0.05% of 350,000 active; ERp5 insulin aggregation, absorbance 650 nm, 90 min;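 active = mean replicate inhibition above about 25%, with every replicate also reaching it, limit read from the data, passing the limit was not always enough; inconclusive = only one of those two criteria met; inactive = neither criterion met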
# INS-1E GSIS act: primary screen for activators of insulin secretion dependent on glucose, INS-1E cells, GLuc reporter luminescence | 0.61% of 370,000 active | AID 743287 | activation, % at 16.6 µM | INS-1E GLuc reporter insulin secretion, 2-3 h;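 active = lowest replicate activation of at least 40%, so every replicate reaches that level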;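 also: 0% = median of neutral control wells and 100% = median of IBMX positive control wells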
# * = called active by the depositor; u = inconclusive; x = no result shown; ! = not confirmed by another sample.
SMILES,S100A4 MyoIIA,SIRT5 block,PDI inh,ERp5 block,INS-1E GSIS act
COc1ccc(S(=O)(=O)Nc2ccc3c(c2)C(=O)N([C@H](C)CO)C[C@H](C)[C@@H](CN(C)Cc2ccc(C(F)(F)F)cc2)OCCCC[C@H](C)O3)cc1,-7.8,14.7,x,1.2,-21.0
Cc1noc(C)c1NC(=O)N(C)C[C@@H]1OCCCC[C@@H](C)Oc2ccc(NC(=O)c3ccccc3)cc2C(=O)N([C@H](C)CO)C[C@@H]1C,13.4,-7.2,x,-1.6,29.7
O=C(C[C@@H]1CC[C@@H]2[C@H](COC[C@H](O)CN2Cc2ccc(Cl)cc2)O1)NCc1ccccc1Cl,2.2,1.2,x,-0.3,-12.5
Cc1cc(C)cc(NC(=O)Cn2nnc(C(=O)NCc3ccccc3Cl)c2N)c1,-6.1,-0.2,1.5,-6.5,-0.2
CCC(C)C(NC(N)=O)C(=O)Nc1ccc(OCc2ccccc2)cc1 (stereo not drawn),-27.7,-5.2,0.3,-5.3,9.2
O=C1/C(=C\c2ccc(Cl)c(Cl)c2)CN(C(=O)CCN2CCOCC2)C/C1=C/c1ccc(Cl)c(Cl)c1,3.6,x,3.7,-6.8,135.8*
C[C@H](CO)N1C[C@H](C)[C@@H](CN(C)S(C)(=O)=O)OCCCC[C@H](C)Oc2ccc(NC(=O)NC3CCCCC3)cc2C1=O,-4.5,-6.6,x,-8.5,5.5
Cc1ccccc1CNC(=O)Cn1ccc2cc(S(=O)(=O)N3CCCCCC3)ccc21,-2.2,19.5*,5.5,5.0,-19.4
COc1ccc(S(=O)(=O)N(C)C[C@H]2Oc3ccc(NS(=O)(=O)c4ccccc4)cc3CC(=O)N([C@H](C)CO)C[C@@H]2C)cc1,0.1,16.8*,-3.3,-0.4,0.5
C=C1[C@@H](O)[C@H](CC(C)C)N(Cc2ccccc2Br)S1(=O)=O,4.9,x,-1.5,-0.1,44.7*
C[C@H]1CCCCO[C@H](CN(C)S(=O)(=O)c2ccc(Cl)cc2)[C@@H](C)CN([C@@H](C)CO)C(=O)c2cc(NS(=O)(=O)c3ccccc3)ccc2O1,-35.2,28.0*,x,-0.7,-12.7
C[C@H](CO)N1C[C@H](C)[C@@H](CN(C)S(=O)(=O)c2ccc(F)cc2)Oc2cc(C#Cc3ccc(F)cc3)ccc2S1(=O)=O,-14.3,22.9*,x,-3.2,-12.1
CN(C)c1cccc(C(=O)Nc2ccc(S(=O)(=O)Nc3nccs3)cc2)c1,x,x,6.5,x,x
C[C@H]1CN([C@@H](C)CO)C(=O)c2cc(NC(=O)Cc3ccccc3)ccc2O[C@@H]1CN(C)Cc1ccncc1,1.3,1.2,x,0.0,16.7
C[C@H]1CN([C@@H](C)CO)C(=O)c2cc(NS(=O)(=O)c3ccc(F)cc3)ccc2O[C@@H]1CN(C)Cc1ccc(Oc2ccccc2)cc1,22.4,0.1,x,-14.0,-21.2
CCCCCCSc1cc(-c2nc3cnccn3c2NCCCC)ccc1OC,-31.0,26.5*,-9.4,-8.1,108.5*
Cc1cc(C)nc(NS(=O)(=O)c2ccc(N/C=C/C(=O)c3ccc(Cl)c(Cl)c3)cc2)n1,x,x,-9.1,x,63.0*
C[C@@H]1CN([C@@H](C)CO)C(=O)CCCn2nncc2CO[C@@H]1CN(C)Cc1ccncc1,x,x,x,x,2.7
C[C@@H]1CN([C@H](C)CO)C(=O)Cc2cc(NC(=O)C3CCCCC3)ccc2O[C@H]1CN(C)C(=O)Nc1ccc2c(c1)OCO2,13.2,-1.2,x,1.3,14.0
CCCN(C)C[C@@H]1Oc2cc(-c3ccc(F)cc3)ccc2S(=O)(=O)N([C@@H](C)CO)C[C@@H]1C,-5.1,-3.0,x,31.9*,2.5
CC(=O)N(C)C[C@@H]1Oc2c(cccc2N(C)C)C(=O)N(C)C[C@@H]1C,x,x,x,x,5.4
C[C@@H]1CN([C@H](C)CO)C(=O)c2cccc(NS(=O)(=O)c3ccc(F)cc3)c2O[C@@H]1CN(C)CC1CC1,20.3,-3.7,x,3.2,11.1
CO[C@@H]1CN(C)C(=O)c2ccc(NS(=O)(=O)C3CCCCC3)cc2OC[C@H](C)NC[C@H]1C,12.9,-0.1,x,-0.3,9.4
COc1ccc(NC(=O)c2sc3nc(N4CCOCC4)c4c(c3c2N)CC(C)(C)OC4)c(OC)c1,4.4,-3.1,-4.2,-0.3,127.2*
COc1ccc(S(=O)(=O)N2CCCCN3[C@H](C2)[C@@H](c2ccc(C#CC4CC4)cc2)[C@@H]3CO)cc1,x,x,x,x,9.2
SMILES,S100A4 MyoIIA,SIRT5 block,PDI inh,ERp5 block,INS-1E GSIS act
Cc1ccccc1-c1cnc2c(c1)C(=O)N([C@@H](C)CO)C[C@@H](C)[C@H](CN(C)Cc1cccnc1)O2,-0.7,-1.2,x,2.6,12.2
O=C(NC1CCCCC1)C1CCC(=O)N(C2CC2)C1 (stereo not drawn),-3.1,7.6,5.5,-1.4,-1.9
CCOC(=O)C(=Cc1ccc(Br)cc1)C(=O)OCC,5.2,-2.4,-0.9,0.7,-33.2
COc1ccc(-c2cn(CC[C@H]3CC[C@H](NC(=O)Cc4ccccn4)[C@@H](CO)O3)nn2)cc1,-21.5,-2.7,x,-8.1,2.3
CCOC(=O)C1(CC2CC2)CCN(Cc2cn[nH]c2-c2cccc(F)c2)CC1,5.6,17.1*,0.8,-1.1,-18.3
COCCOC(=O)c1c(C)oc2ccc(NS(=O)(=O)c3ccccc3)cc12,4.5,0.9,-0.4,2.1,-2.5
O=C(NCC[C@@H]1CC[C@H](NC(=O)c2ccccc2F)[C@@H](CO)O1)c1ccc2c(c1)OCO2,-6.1,16.4*,x,-1.6,-5.1
CC(=O)c1ccc(OC(=O)Cc2cccc3ccccc23)cc1,17.2,25.6*,14.0,-1.7,11.8
O=C(NCC1CC1)[C@@H]1[C@@H](CO)[C@@H]2Cn3c(ccc(-c4ccccc4F)c3=O)[C@H]1N2Cc1ccncc1,5.7,-8.9,x,5.6,-2.5
CC(C)C#Cc1cnc2c(c1)C(=O)N([C@H](C)CO)C[C@H](C)[C@@H](CN(C)C(=O)c1ccccc1F)O2,16.1,-3.8,x,-2.5,-1.2
Cn1c(=O)c2c(nc3n2CCCN3CCc2ccccc2)n(C)c1=O,-1.9,-0.6,4.2,2.6,47.5*
Cc1ccc(S(=O)(=O)Nc2ccc3c(c2)C(=O)N([C@H](C)CO)C[C@H](C)[C@H](CN(C)C(=O)NC(C)C)OCCCC[C@H](C)O3)cc1,0.2,3.3,x,0.0,8.5
Cc1noc(C)c1S(=O)(=O)Nc1ccc2c(c1)C(=O)N([C@H](C)CO)C[C@H](C)[C@@H](CN(C)S(=O)(=O)c1ccc(Cl)cc1)O2,-2.6,1.1,x,3.6,-11.5
O=C(O)CN1C(=O)/C(=C\c2cccc(OCc3ccc(Cl)cc3Cl)c2)SC1=S,-2.2,15.4*,12.8,0.4,-6.5
COc1ccc(S(=O)(=O)Nc2ccc3c(c2)C(=O)N([C@H](C)CO)C[C@@H](C)[C@H](CN(C)Cc2ccc(C(F)(F)F)cc2)OCCCC[C@H](C)O3)cc1,19.3,15.4*,x,3.5,-13.4
C/C=C/c1ccc2c(c1)O[C@@H](CN(C)C(=O)Cc1ccncc1)[C@@H](C)CN([C@@H](C)CO)S2(=O)=O,-7.0,1.2,x,9.5,-6.5
C[C@@H]1CN([C@@H](C)CO)C(=O)c2cc(NC(=O)Cc3ccccc3)ccc2O[C@@H](C)CCCCO[C@H]1CN(C)Cc1ccncc1,x,x,x,x,-7.6
Cc1ccccc1CN1[C@@H](CC(C)C)COc2cc(Br)ccc2S1(=O)=O,-1.0,-6.3,x,4.1,-4.7
O=C(N/N=C/C(Br)=C\c1ccccc1)c1cccs1,-7.4,19.9*,4.1,0.1,-12.0
COc1ccc(NC(=O)Nc2ccc3c(c2)CC(=O)N([C@H](C)CO)C[C@H](C)[C@@H](CN(C)S(=O)(=O)c2ccc(C)cc2)O3)cc1,-5.2,15.1*,x,0.3,-27.7
